Bioassay records (PubChem BioAssay)
Most compounds without a hit are left out; they make up all but 12% or so of the library.
CHOP inhibitor: CHOP inhibition in unfolded protein response. CHO-K1 CHOP-promoter luciferase, tunicamycin-induced, 15-18 h. inhibition, % at 10 µM. actives 3.8% (n = 220,000). AID 2732;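 active means compounds that reduced the stress-induced luciferase reporter signal by more than about 70% of percent inhibition, limit read from the data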;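 further: 0% = tunicamycin plus vehicle and 100% = wells without tunicamycin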
Rad51 HR inh: Rad51 (human) homologous recombination inhibition. Q06609. hRad51 DNA strand exchange, fluorescence dequenching. inhibition, % at 10 µM. actives 0.085% (n = 200,000). AID 1385;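 active means inhibition above 40% at the single screening dose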;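 further: 0% = DMSO control wells and 100% = blanks with heterologous ssDNA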
Target sequence (Q06609 whole entry, looked up): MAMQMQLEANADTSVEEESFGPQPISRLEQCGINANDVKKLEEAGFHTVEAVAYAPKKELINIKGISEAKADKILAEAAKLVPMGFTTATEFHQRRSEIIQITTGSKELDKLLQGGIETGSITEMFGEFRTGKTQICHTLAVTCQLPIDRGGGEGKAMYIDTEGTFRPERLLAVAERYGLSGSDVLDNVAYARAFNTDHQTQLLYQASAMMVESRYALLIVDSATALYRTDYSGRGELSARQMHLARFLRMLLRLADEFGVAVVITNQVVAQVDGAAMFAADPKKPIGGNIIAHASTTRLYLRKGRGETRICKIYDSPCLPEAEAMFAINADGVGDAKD
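System: human Rad51 nucleoprotein filaments preassembled on unlabelled ssDNA. Reagent: labelled 47-mer dsDNA for strand exchange. Schedule: 30-min compound preincubation and 15-min exchange, both room temperature. Measured by: FRET fluorescence dequenching, excitation 485 nm, emission 520 nm. Read-out: Fluorescence-based percent inhibition, control- and blank-normalised. Benchmarks: plate controls and plate blanks.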
PKD1 inh: PKD1 (human) kinase inhibition. Q15139. PKD1 kinase fluorescence polarization assay. inhibition, % (concentration not given with the values). actives 0.056% (n = 200,000)
Lmaj promast: reduces viability of Leishmania major promastigotes; actives 9% (n = 200,000); resazurin fluorescence viability; AID 1063; inhibition, % at 10 µM;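 further: promastigotes grown with compound for 44 hours at 28 °C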
Arbovirus inh: antivirals against arbovirus infection | arbovirus infection cell-based antiviral screen | inhibition, % at 10 µM | actives 0.37% (n = 200,000) | AID 1251; in the data active means inhibition above about 30%
Wee1 stabilizer: inhibitors of human Wee1 degradation. P30291. HeLa Luc-Wee1K328M stability, luciferase luminescence; 100% = proteasome inhibitor MG132 effect. reporter increase, % at 5 µM. actives 1.2% (n = 220,000). AID 1321;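 active means activation above the mean of all tested compounds plus 3 SD, set per screening run, cut at about 8.8% in these data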;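 further: cells exposed to compound for 20 h before luminescence read; 0% = DMSO alone and 100% = MG132 at 30 µM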
* marks the source's active call; other numbers are inactive results; . = no result shown. Unless noted, no stated cut-off is given here; in the data, active means inhibition above about 50%; inactive means the rest.

SMILES	CHOP inhibitor	Rad51 HR inh	PKD1 inh	Lmaj promast	Arbovirus inh	Wee1 stabilizer
CCOC(=O)C1=C(COc2ccc(C)cc2)NC(=O)NC1c1cc(C)ccc1C (configuration not stated)	90*	-11	0	1	-4	3
CCOC(=O)c1c(C)[nH]c(C2=NNC(=NC3CC3)SC2)c1C	60	-118	0	1	-13	-4
S=c1[nH]nc(-c2ccc(Cl)cc2)n1-c1ccc2c(c1)OCCO2	-3	8	2	-2	-6	0
COc1cc(C(=O)Sc2ccc(C)cc2)cc(OC)c1OC	82*	.	6	32	-2	-3
O=[N+]([O-])c1ccc(Cc2nnc(-c3ccccc3Cl)o2)cc1	-22	-19	-3	17	-5	9
COc1cc(OC)cc(C(=O)Nc2ccc(NC(=O)c3ccco3)c(Cl)c2)c1	-58	1	1	7	-8	9.7*
Cc1cc(C)nc(N2CCCC(C(=O)NNC(=O)c3ccncc3)C2)n1 (configuration not stated)	4	-35	.	.	.	5
COc1ccc(-c2[nH]ncc2CN(C)Cc2nonc2C)c(OC)c1	27	-22	-6	2	1	-2
CC(=O)n1cc([C@H]2C=C(C(=O)Nc3ccccc3)O[C@@H](OCCCCO)C2)c2ccccc21	5	9	1	54*	7	3
Cc1cccc2c(N=Nc3ccc(S(=O)(=O)Nc4ccc(Cl)cc4)cc3[N+](=O)[O-])c(O)[nH]c12	6	17	-1	53*	2	3
O=C(CSc1ccccc1)N(c1ccc(Br)cc1)c1nccs1	47	2	-4	67*	7	-3
CCn1c(SCC(=O)Nc2ccc(C)cc2)nnc1-c1ccc(O)cc1	19	-2	4	7	-4	-3
Cc1cccc(NC(=O)C2(C)CC3c4ccccc4C2c2ccccc23)c1C (configuration not stated)	-5	-1	-8	71*	7	0
Oc1ccc(Cl)cc1/C=C/c1ccc2cccc(O)c2n1	94*	-23	0	89*	-39	1
COc1ccc(OC)c(NC(=O)c2ccccc2OC(C)=O)c1	.	0	.	.	.	.
CCOc1ccc(N=Nc2c(C)noc2C)cc1	36	0	-1	-1	-12	-1
COc1ccc(-c2cnc(N)nc2-c2ccc(OC)cc2O)cc1	64	-6	-3	8	12	1
Cc1cc(C)n(-c2cccc(CN(C)Cc3nc(-c4cnccn4)no3)c2)n1	1	-1	-1	-1	3	4
O=C(NC1CCCCC1)C(c1cccnc1)N(C(=O)CCl)c1ccccc1Cl (configuration not stated)	5	0	-8	68*	13	-3
Cc1ccc(C(C)C)c(OCCNS(C)(=O)=O)c1	7	-3	-6	-2	4	1
COc1ccc(C(=O)NC(=S)Nc2ccc(N3CCOCC3)c(Cl)c2)cc1[N+](=O)[O-]	7	4	-6	100*	-1	4
N#Cc1ccsc1NC(=O)c1cnccn1	3	-3	-1	-2	1	0
CN(Cc1ccccc1)CC(O)COc1ccc(CNCCc2ccncc2)cc1 (configuration not stated)	-4	2	-13	90*	-17	-2
O=C(O)c1cn(-c2ccccc2)nc1-c1ccc(Cl)cc1	.	0	-7	-3	.	6
COc1cccc(C(=O)Nc2cc(C(F)(F)F)ccc2Cl)c1	34	6	-6	11	-6	-3
SMILES	CHOP inhibitor	Rad51 HR inh	PKD1 inh	Lmaj promast	Arbovirus inh	Wee1 stabilizer
COc1cc(/C=C/c2ccc3cccc(OC)c3n2)c(O)c([N+](=O)[O-])c1	94*	-2	-6	39	-4	-2
Cc1c(Cl)cccc1-n1c(SCC(=O)NCc2ccccc2Cl)nnc1-c1ccncc1	0	-10	-6	100*	-6	-3
COc1ccc(-c2nsc3c(N4CCCCC4)ncnc23)cc1	82*	-2	-8	-4	0	-2
Cc1ccc(-c2ccc(/C=C/C(=O)c3ccccc3)o2)cc1	30	.	-19	89*	11	4
CCCN(CCC)CCCNC(=O)c1cc2cc3ccc(OC)cc3nc2o1	.	.	-5	96*	-9	-2
O=C(N/N=C/c1c(O)n(Cc2ccccc2)c(=O)c2ccccc12)c1cccnc1	20	-69	3	-2	-24	4
O=C(O)c1cc(-c2ccccc2)nn1CC1CC(c2cccc([N+](=O)[O-])c2)=NO1 (configuration not stated)	.	12	.	.	.	.
